Measured values collected from several papers.
Protocols differ between the studies behind these lines.
Observed: cell growth or viability

Structure (SMILES)	cell line	test	setting	measurement	value
COc1cc2ncnc(Nc3ccc4c(c3)/C(=C/c3ccccc3)C(=O)N4)c2cc1OC	A549	MTT		IC50	17.1 µM
Cc1cc(NC(=O)C=Cc2ccccc2)cc(-c2ccnc(N3CCC(O)CC3)c2)c1	A549	MTT	5 µM	inhibition	37.6%
Cc1c(Cc2ccccc2)c(=O)oc2c(C)c(OCC(=O)NN=Cc3ccccc3)ccc12	PC-3	MTT	125 µg/mL	viability	21.2%
Cc1nc(NC(=O)N2CCC[C@H]2C(N)=O)sc1-c1ccnc(C(C)(C)C(F)(F)F)c1	A549	MTT		IC50	11.1 µM
O=C(C=Cc1cccc(F)c1)Nc1cc(-c2ccnc(N3CCC(O)CC3)c2)ccn1	A549	MTT	5 µM	inhibition	65%
COc1cc2ncnc(Nc3ccc4c(c3)/C(=C/c3ccccc3)C(=O)N4C)c2cc1OC	A549	MTT		IC50	14.4 µM
COc1ccc(-c2cc(-c3ccc(Br)cc3)c3c(=O)[nH]c(=O)[nH]c3n2)cc1	PC-3	MTT	48 h	IC50	15.9 µM
C=CCOc1ccc2c(C)c(CC)c(=O)oc2c1C	PC-3	MTT	500 µg/mL	viability	7.08%
COc1cc2ncnc(N(C)c3ccc4c(c3)/C(=C/c3ccccc3)C(=O)N4C)c2cc1OC (mixture of isomers)	A549	MTT		IC50	3.24 µM
O=C(C=Cc1ccc(F)cc1)Nc1cc(-c2ccnc(N3CCC(O)CC3)c2)ccn1	A549	MTT	5 µM	inhibition	65.9%
CCNC(=S)NNC(=O)COc1ccc2c(C)c(CC)c(=O)oc2c1C	PC-3	MTT	31.25 µg/mL	viability	99%
COc1ccc(-c2cc(-c3ccc(OC)cc3)c3c(=O)[nH]c(=O)[nH]c3n2)cc1	PC-3	MTT	48 h	IC50	12.3 µM
O=C(C=Cc1ccccc1)Nc1cccc(-c2ccnc(N3CCOCC3)c2)c1	A549	MTT	5 µM	inhibition	49.3%
CCc1c(C)c2ccc(OCC(=O)NNC(=S)Nc3ccccc3)c(C)c2oc1=O	PC-3	MTT	31.25 µg/mL	viability	48.3%
O=C(O)c1ccc2c(c1)nc(Nc1cccc(Cl)c1)c1ccncc12	NCI-H522	resazurin	48 h	IC50	9.3 µM
O=C(CCc1ccccc1)Nc1cc(-c2ccnc(N3CCC(O)CC3)c2)ccn1	A549	MTT	5 µM	inhibition	65.7%
COc1cccc2c1C(=O)c1c(O)c3c(c(O)c1C2=O)C[C@@](O)(C(=O)CO)C[C@@H]3O[C@H]1C[C@H](N)[C@H](O)[C@H](C)O1	A549	MTT	50 µg/mL, 48 h, serum-free	viability	20.2%
C=CCNC(=S)NNC(=O)COc1ccc2c(C)c(CC)c(=O)oc2c1C	PC-3	MTT	1000 µg/mL	viability	2.65%
Cc1cc(NC(=O)C=Cc2ccccc2)cc(-c2ccnc(N3CCOCC3)c2)c1	A549	MTT	5 µM	inhibition	17.7%
Cc1ccc(-c2cc(-c3ccc(Cl)c(F)c3)c3c(=O)[nH]c(=O)[nH]c3n2)cc1	PC-3	MTT	48 h	IC50	21.2 µM
Cc1cccc(/C=C/C(=O)Nc2cc(-c3ccnc(N4CCC(O)CC4)c3)ccn2)c1	A549	MTT	5 µM	inhibition	74.5%
CCc1c(C)c2ccc(OCC=Cc3ccccc3)c(C)c2oc1=O	PC-3	MTT	250 µg/mL	viability	18.1%
CCC[C@H]1NC(=O)[C@H](Cc2cc(Cl)ccc2-c2cnn(C)c2)N(C)C(=O)[C@H](CC(C)C)NC(=O)[C@@H](N(C)C(=O)[C@H](CCCCN2CCOCC2)NC(=O)[C@@H](c2cccnc2)C2CCCCC2)CCCCNC1=O	NCI-H1048	MTT	5 days	GI50	3 µM
CC(=NNC(=O)COc1ccc2c(C)c(Cc3ccccc3)c(=O)oc2c1C)c1ccc(Br)cc1	PC-3	MTT	500 µg/mL	viability	2.33%
C=CC(=O)NC1CCN(c2ncc3ncnc(Nc4ccc(Oc5ccc6c(c5)ncn6C)c(C)c4)c3n2)CC1	A549			EC50	6.34 µM
CCOc1ccc2c(C)c(CC)c(=O)oc2c1C	PC-3	MTT	125 µg/mL	viability	51%
Cc1cccc(/C=C/C(=O)Nc2cccc(-c3ccnc(N4CCOCC4)c3)c2)c1	A549	MTT	5 µM	inhibition	29.4%
